Values after ≈ are worked out from the molar mass of the structure shown.
Columns and labels:
[1] = Measured ionization constant (pKa); format: physicochemical; conditions: read-out: pKa1
Method in brief: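 Spectrophotometric titration at 20 ± 1 °C, 0.1 M ionic strength, pH varied with H2SO4 or NaOH made up in the compound stock. Absorbance followed at compound-specific wavelengths chosen from 200–400 nm scans. pKa1 and pKa2 taken as the inflection points of the two-step absorbance vs pH curve.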

[2] = HPLC capacity factor (k'); format: ADME
Method in brief: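 Ion-pair reversed-phase HPLC on ODS-2 (10 μm) at 45 °C. Mobile phase: 10 mM sodium heptanesulfonate plus 50 mM KH2PO4 (pH 3.5)–methanol 45:55, 1 mL/min. Samples at 100 μg/mL in DMF, injected in duplicate, UV 280 nm. k' = (tR − t0)/t0.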

[3] = system: Klebsiella pneumoniae; assay: In vitro minimum inhibitory concentration to inhibit Klebsiella pneumoniae ATCC 10031; format: functional
Method in brief: (§1)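 Serial 2-fold agar dilution in Mueller Hinton medium, run alongside a reference quinolone. Inoculum adjusted to 10⁸ cfu/mL; compound range 0.007–16 μg/mL.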

[4] = system: Staphylococcus epidermidis; assay: In vitro minimum inhibitory concentration for Staphylococcus epidermidis ATCC 155-1; format: functional; method in brief: as §1
[5] = system: Bacillus cereus; assay: In vitro minimum inhibitory concentration for Bacillus cereus ATCC 11778; format: functional; method in brief: as §1
[6] = system: Escherichia coli; assay: In vitro minimum inhibitory concentration for Escherichia coli ATCC 10799; format: functional; method in brief: as §1
[7] = system: Mus musculus; assay: Evaluation of efficacy on systemic infections Escherichia coli HM-42, after oral administration in mice; format: functional
Method in brief: (§2)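 Single oral dose given immediately after infection, one of four doses per group, chosen from in vitro activity. Survival scored after one week. ED50 (total mg/kg protecting 50%) interpolated from survival rates.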

[8] = system: Pseudomonas aeruginosa; assay: In vitro minimum inhibitory concentration for Pseudomonas aeruginosa ATCC 10145; format: functional; method in brief: as §1
[9] = system: Morganella morganii; assay: In vitro minimum inhibitory concentration for Morganella morganii ATCC 8019; format: functional; method in brief: as §1
[10] = system: Staphylococcus aureus; assay: In vitro minimum inhibitory concentration for Staphylococcus aureus ATCC 25178; format: functional; method in brief: as §1
[11] = AUC (0-4 hr) ug/ml/h; format: ADME, cell-free; parameters: time < 4 hr; concentration or dose not given beside the values; conditions: plasma
Method in brief: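 Mice dosed once orally at 50 mg/kg; blood taken from groups of six mice at 0.5, 1, 2 and 4 h. Serum drug assayed by disk agar diffusion bioassay (Bacillus subtilis ATCC 6633 on Seed Agar, 37 °C, 18 h), giving total activity.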

[12] = system: Proteus vulgaris; assay: In vitro minimum inhibitory concentration for Proteus vulgaris ATCC 8427; format: functional; method in brief: as §1
[13] = system: Mus musculus; assay: Evaluation of efficacy on systemic infections Pseudomonas aeruginosa HS-116, after oral administration in mice; format: functional; method in brief: as §2
[14] = system: Enterococcus faecalis; assay: In vitro minimum inhibitory concentration for Streptococcus faecalis ATCC 10541; format: functional; method in brief: as §1
[15] = system: Mus musculus; assay: Evaluation of efficacy on systemic infections Staphylococcus aureus HS-93, after oral administration in mice; format: functional; method in brief: as §2
[16] = system: Enterobacter cloacae; assay: In vitro minimum inhibitory concentration for Enterobacter cloacae ATCC 23355; format: functional
[17] = system: Bacillus subtilis; assay: In vitro minimum inhibitory concentration for Bacillus subtilis ATCC 6633; format: functional; method in brief: as §1
[18] = Solubility (buffer pH 7.4); format: physicochemical; conditions: read-out: S
Method in brief: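 Excess solid shaken in 0.05 M phosphate buffer pH 7.4 for 24 h at 25 °C. Suspension filtered through 0.22 μm, discarding the first portion. Filtrate diluted in 0.1 N HCl or 0.1 N NaOH and read by UV at the compound's absorbance maximum.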

SMILES	pKa [1]	Log k' [2]	MIC [3]	MIC [4]	MIC [5]	MIC [6]	MIC [8]	MIC [9]	MIC [10]	AUC [11]	MIC [12]	MIC [14]	MIC [16]	MIC [17]	solubility [18]	ED50 [7]	ED50 [13]	ED50 [15]
NC1CN(c2cc3c(cc2F)c(=O)c(C(=O)O)cn3C2CC2)C1	6.49	-0.0607																
CC[C@H]1[C@@H](N)CN1c1c(F)cc2c(=O)c(C(=O)O)cn(C3CC3)c2c1F		0.1399	0.015 µg/mL (≈ 0.0413 µM)	0.12 µg/mL (≈ 0.33 µM)	0.12 µg/mL (≈ 0.33 µM)	0.12 µg/mL (≈ 0.33 µM)	2 µg/mL (≈ 5.5 µM)	0.12 µg/mL (≈ 0.33 µM)	0.12 µg/mL (≈ 0.33 µM)	14700 ng·h/mL	0.25 µg/mL (≈ 0.688 µM)	2 µg/mL (≈ 5.5 µM)	0.12 µg/mL (≈ 0.33 µM)	0.015 µg/mL (≈ 0.0413 µM)	55.9 µg/mL (≈ 154 µM)			
C[C@H]1[C@H](N)CN1c1nc2c(cc1F)c(=O)c(C(=O)O)cn2C(C)(C)C		0.1644	0.015 µg/mL (≈ 0.0431 µM)	0.12 µg/mL (≈ 0.344 µM)	0.12 µg/mL (≈ 0.344 µM)	0.06 µg/mL (≈ 0.172 µM)	2 µg/mL (≈ 5.74 µM)	0.12 µg/mL (≈ 0.344 µM)	0.12 µg/mL (≈ 0.344 µM)	16500 ng·h/mL	0.25 µg/mL (≈ 0.718 µM)	1 µg/mL (≈ 2.87 µM)	0.06 µg/mL (≈ 0.172 µM)	0.015 µg/mL (≈ 0.0431 µM)				
CC1([N+](C)(C)C)CN(c2c(F)cc3c(=O)c(C(=O)O)cn(C4CC4)c3c2F)C1	6.03																	
C[C@H]1[C@H](N)CN1c1cc2c(cc1F)c(=O)c1c(=O)[nH]sc1n2C1CC1		0.065	0.015 µg/mL (≈ 0.0416 µM)	0.03 µg/mL (≈ 0.0832 µM)	0.06 µg/mL (≈ 0.166 µM)	0.03 µg/mL (≈ 0.0832 µM)	0.25 µg/mL (≈ 0.694 µM)	0.03 µg/mL (≈ 0.0832 µM)	0.06 µg/mL (≈ 0.166 µM)	16200 ng·h/mL	0.12 µg/mL (≈ 0.333 µM)	0.25 µg/mL (≈ 0.694 µM)	0.015 µg/mL (≈ 0.0416 µM)	0.015 µg/mL (≈ 0.0416 µM)				
CC[N+](C)(C)C1CN(c2cc3c(cc2F)c(=O)c(C(=O)O)cn3C2CC2)C1	6.46																	
Nc1c(F)c(N2CC(N)C2)c(F)c2c1c(=O)c(C(=O)O)cn2C1CC1	6.65	-0.0505																

The next lines start with results.

pKa [1]	Log k' [2]	MIC [3]	MIC [4]	MIC [5]	MIC [6]	MIC [8]	MIC [9]	MIC [10]	AUC [11]	MIC [12]	MIC [14]	MIC [16]	MIC [17]	solubility [18]	SMILES	ED50 [7]	ED50 [13]	ED50 [15]
	0.0755	0.015 µg/mL (≈ 0.0389 µM)	0.25 µg/mL (≈ 0.649 µM)	0.25 µg/mL (≈ 0.649 µM)	0.12 µg/mL (≈ 0.311 µM)	1 µg/mL (≈ 2.59 µM)	0.06 µg/mL (≈ 0.156 µM)	0.25 µg/mL (≈ 0.649 µM)	16900 ng·h/mL	0.25 µg/mL (≈ 0.649 µM)	0.5 µg/mL (≈ 1.3 µM)	0.06 µg/mL (≈ 0.156 µM)	0.06 µg/mL (≈ 0.156 µM)		C[C@H]1[C@H](N)CN1c1cc2c(cc1F)c(=O)c(C(=O)O)cn2-c1ccc(F)cc1	2.9 mg/kg	109 mg/kg	7.5 mg/kg
	0.2581	0.03 µg/mL (≈ 0.0715 µM)	0.06 µg/mL (≈ 0.143 µM)	0.03 µg/mL (≈ 0.0715 µM)	0.06 µg/mL (≈ 0.143 µM)	0.25 µg/mL (≈ 0.596 µM)	0.06 µg/mL (≈ 0.143 µM)	0.03 µg/mL (≈ 0.0715 µM)		0.25 µg/mL (≈ 0.596 µM)	0.25 µg/mL (≈ 0.596 µM)	0.06 µg/mL (≈ 0.143 µM)	0.03 µg/mL (≈ 0.0715 µM)		C[C@H]1[C@H](N)CN1c1c(F)cc2c(=O)c(C(=O)O)cn(-c3ccc(F)cc3)c2c1Cl	3.6 mg/kg	37.9 mg/kg	1.3 mg/kg
	0.1421	0.03 µg/mL (≈ 0.0869 µM)	0.12 µg/mL (≈ 0.347 µM)	0.25 µg/mL (≈ 0.724 µM)	0.06 µg/mL (≈ 0.174 µM)	2 µg/mL (≈ 5.79 µM)	0.06 µg/mL (≈ 0.174 µM)	0.25 µg/mL (≈ 0.724 µM)	3800 ng·h/mL	0.25 µg/mL (≈ 0.724 µM)	2 µg/mL (≈ 5.79 µM)	0.015 µg/mL (≈ 0.0434 µM)	0.015 µg/mL (≈ 0.0434 µM)	1.3 µg/mL (≈ 3.76 µM)	C[C@H]1N(c2cc3c(cc2F)c(=O)c(C(=O)O)cn3C2CC2)C[C@]1(C)N			
	-0.0915	0.06 µg/mL (≈ 0.188 µM)	0.25 µg/mL (≈ 0.783 µM)	1 µg/mL (≈ 3.13 µM)	0.25 µg/mL (≈ 0.783 µM)	2 µg/mL (≈ 6.26 µM)	0.25 µg/mL (≈ 0.783 µM)	1 µg/mL (≈ 3.13 µM)		1 µg/mL (≈ 3.13 µM)	2 µg/mL (≈ 6.26 µM)	0.12 µg/mL (≈ 0.376 µM)	0.12 µg/mL (≈ 0.376 µM)		CCn1cc(C(=O)O)c(=O)c2cc(F)c(N3C[C@@H](N)[C@@H]3C)cc21			
	-0.1024	0.03 µg/mL (≈ 0.0844 µM)	0.5 µg/mL (≈ 1.41 µM)	0.5 µg/mL (≈ 1.41 µM)	0.12 µg/mL (≈ 0.338 µM)	1 µg/mL (≈ 2.81 µM)	0.06 µg/mL (≈ 0.169 µM)	0.5 µg/mL (≈ 1.41 µM)		0.5 µg/mL (≈ 1.41 µM)	2 µg/mL (≈ 5.63 µM)	0.12 µg/mL (≈ 0.338 µM)	0.12 µg/mL (≈ 0.338 µM)		C[C@H]1[C@H](N)CN1c1c(F)cc2c(=O)c(C(=O)O)cn(CCF)c2c1F			

From ChEMBL document CHEMBL1127424, “7-azetidinylquinolones as antibacterial agents. 2. Synthesis and biological activity of 7-(2,3-disubstituted-1-azetidinyl)-4-oxoquinoline- and -1,8-naphthyridine-3-carboxylic acids. Properties and structure-activity relationships of quinolones with an azetidine moiety” (J Med Chem, 1994)
